Source: ChEMBL document CHEMBL5303300, “EUbOPEN Chemogenomics Library - Multiplex” (2023)
Where “and” joins values, the source holds several entries; their conditions need not be identical. Equal values may be shown once.

System: Fibroblast
Assay: Multiplex assay against human fibroblast
Type: toxicity, cell-based
Conditions: number of replicates 2
Summary of the method: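 Hoechst33342, BioTracker Green Microtubule Cytoskeleton Dye, MitoTracker Red and Annexin V Alexa Fluor 680 were added to live cells at seeding, and imaging on a CQ1 microscope at 37°C and 5% CO2 followed compound addition. Gating by CellPathfinder machine learning separated cells into Hoechst high-intensity objects or normal cells, then normal cells into healthy, pyknosed or fragmented nuclei, then pyknosed cells into mitotic or apoptotic. Per cents of healthy-nucleus cells are reported for the tubulin, mitochondrial-mass and membrane-permeability phenotypes.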

[1] = 12 h, 1 µM, compound concentration 1 uM
[2] = 12 h, 10 µM, compound concentration 10 uM
[3] = 24 h, 1 µM, compound concentration 1 uM
[4] = 24 h, 10 µM, compound concentration 10 uM
[5] = 48 h, 1 µM, compound concentration 1 uM
[6] = 48 h, 10 µM, compound concentration 10 uM

CS(=O)(=O)c1ccc(C(=O)Nc2ccc(F)c(COc3ccc(Br)cc3CNCCO)c2)c(Cl)c1.O=CO
Population Apoptotic (%) [1]: 41% and 39%
Population Healthy Nuclei (%) [1]: 69% and 66%
Population Mitotic Cells (%) [1]: 58% and 60%
Total Cell Count [1]: 178 and 232
Population Apoptotic (%) [2]: 50% and 51%
Population Healthy Nuclei (%) [2]: 49%
Population Mitotic Cells (%) [2]: 50% and 48%
Population Pyknosed Nuclei (%) [2]: 35% and 30%
Total Cell Count [2]: 220 and 252
Population Apoptotic (%) [3]: 63% and 46%
Population Healthy Nuclei (%) [3]: 68% and 56%
Population Mitotic Cells (%) [3]: 36% and 53%
Total Cell Count [3]: 202 and 243
Population Apoptotic (%) [4]: 68% and 73%
Population Healthy Nuclei (%) [4]: 54% and 56%
Population Mitotic Cells (%) [4]: 31% and 26%
Population Pyknosed Nuclei (%) [4]: 27% and 22%
Total Cell Count [4]: 219 and 283
Population Apoptotic (%) [5]: 54% and 68%
Population Healthy Nuclei (%) [5]: 71% and 72%
Population Mitotic Cells (%) [5]: 45% and 31%
Total Cell Count [5]: 202 and 207
Population Apoptotic (%) [6]: 88% and 77%
Population Healthy Nuclei (%) [6]: 63% and 61%
Population Mitotic Cells (%) [6]: 11% and 22%
Population Pyknosed Nuclei (%) [6]: 22%
Total Cell Count [6]: 200 and 244

CS(=O)(=O)c1ccc(C(=O)Nc2cccc(COc3cc(F)c(Br)cc3CN3CC[C@H](O)C3)c2)c(Cl)c1.O=CO
Population Apoptotic (%) [1]: 46% and 35%
Population Healthy Nuclei (%) [1]: 48% and 72%
Population Mitotic Cells (%) [1]: 53% and 64%
Population Pyknosed Nuclei (%) [1]: 41% and 16%
Total Cell Count [1]: 114 and 171
Population Apoptotic (%) [2]: 51% and 40%
Population Healthy Nuclei (%) [2]: 48% and 51%
Population Mitotic Cells (%) [2]: 48% and 59%
Population Pyknosed Nuclei (%) [2]: 33% and 23%
Total Cell Count [2]: 211 and 262
Population Apoptotic (%) [3]: 55% and 57%
Population Healthy Nuclei (%) [3]: 50%
Population Mitotic Cells (%) [3]: 42%
Population Pyknosed Nuclei (%) [3]: 39% and 18%
Total Cell Count [3]: 120 and 190
Population Apoptotic (%) [4]: 77% and 74%
Population Healthy Nuclei (%) [4]: 53% and 58%
Population Mitotic Cells (%) [4]: 22%
Population Pyknosed Nuclei (%) [4]: 26% and 19%
Total Cell Count [4]: 217 and 251
Population Apoptotic (%) [5]: 75% and 82%
Population Healthy Nuclei (%) [5]: 62%
Population Mitotic Cells (%) [5]: 24%
Population Pyknosed Nuclei (%) [5]: 23% and 11%
Total Cell Count [5]: 123 and 198
Population Apoptotic (%) [6]: 92% and 82%
Population Healthy Nuclei (%) [6]: 62% and 60%
Population Mitotic Cells (%) [6]: 7%
Population Pyknosed Nuclei (%) [6]: 15% and 14%
Total Cell Count [6]: 245 and 274
